Reference: ChEMBL document CHEMBL1122615, “Design and synthesis of naltrexone-derived affinity labels with nonequilibrium opioid agonist and antagonist activities. Evidence for the existence of different mu receptor subtypes in different tissues” (J Med Chem, 1984)
Values joined by “and” are separate entries in the source; they are usually repeats but may differ in a detail not shown here. Identical values can stand only once. Active and inactive are the calls of the source. The calls are words filed in the database; no cut-off is given here.

Assays:
Cavia porcellus [1] = species: Cavia porcellus; assay: Evaluated for the inhibition concentration in the guinea pig ileal longitudinal muscle preparation (GPI); assay type: functional, Muscle tissue
[2] = (§1) Compound was tested for irreversible antagonist activity at kappa receptor by determining by ileal response to ethylketazocine after 30 min incubation at 1000 nM; assay type: functional
[3] = target: Mu-type opioid receptor (Mus musculus) (UniProt P42866); assay: Irreversible antagonist activity at mouse vas deferens mu receptor against DADLE after 30 min at 200 nM; assay type: functional, tissue-based
Chain of Mu-type opioid receptor (Mus musculus) (P42866 whole entry): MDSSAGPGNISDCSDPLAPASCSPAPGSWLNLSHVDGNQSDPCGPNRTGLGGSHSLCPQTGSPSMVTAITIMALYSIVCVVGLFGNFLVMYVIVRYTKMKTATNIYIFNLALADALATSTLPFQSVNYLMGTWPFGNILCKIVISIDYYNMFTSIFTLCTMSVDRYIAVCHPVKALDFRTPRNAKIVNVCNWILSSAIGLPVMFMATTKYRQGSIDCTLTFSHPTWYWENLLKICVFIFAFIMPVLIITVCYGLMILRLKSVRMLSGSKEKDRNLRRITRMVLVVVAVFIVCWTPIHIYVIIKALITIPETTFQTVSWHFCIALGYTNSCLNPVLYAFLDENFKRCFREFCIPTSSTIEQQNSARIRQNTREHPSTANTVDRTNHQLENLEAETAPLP

[4] = target: Kappa-type opioid receptor (Homo sapiens) (UniProt P41145); assay: Irreversible antagonist activity at kappa receptor as ileal response to ethylketazocine after 30 min incubation at 20 nM; assay type: functional
Chain of Kappa-type opioid receptor (Homo sapiens) (P41145 whole entry): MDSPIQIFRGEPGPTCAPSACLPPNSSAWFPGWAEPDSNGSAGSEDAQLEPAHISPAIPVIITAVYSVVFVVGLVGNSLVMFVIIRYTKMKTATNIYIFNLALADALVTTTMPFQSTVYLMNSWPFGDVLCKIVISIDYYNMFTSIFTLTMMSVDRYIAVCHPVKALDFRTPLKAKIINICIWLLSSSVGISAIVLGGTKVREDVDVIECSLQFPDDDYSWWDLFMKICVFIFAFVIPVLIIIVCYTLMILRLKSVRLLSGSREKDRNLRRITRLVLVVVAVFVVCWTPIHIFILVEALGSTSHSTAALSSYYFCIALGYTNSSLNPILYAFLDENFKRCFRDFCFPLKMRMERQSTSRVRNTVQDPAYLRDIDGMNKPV

Cavia porcellus [5] = species: Cavia porcellus; assay: The agonist potency in the guinea pig ileal longitudinal muscle preparation (GPI) was determined relative to morphine as control; assay type: functional, Muscle tissue
[6] = target: Mu-type opioid receptor (Homo sapiens) (UniProt P35372); assay: Compound was tested for irreversible antagonist activity at mu receptor by determining by ileal response to morphine after 30 min incubation at 200 nM; assay type: functional
Chain of Mu-type opioid receptor (Homo sapiens) (P35372 whole entry): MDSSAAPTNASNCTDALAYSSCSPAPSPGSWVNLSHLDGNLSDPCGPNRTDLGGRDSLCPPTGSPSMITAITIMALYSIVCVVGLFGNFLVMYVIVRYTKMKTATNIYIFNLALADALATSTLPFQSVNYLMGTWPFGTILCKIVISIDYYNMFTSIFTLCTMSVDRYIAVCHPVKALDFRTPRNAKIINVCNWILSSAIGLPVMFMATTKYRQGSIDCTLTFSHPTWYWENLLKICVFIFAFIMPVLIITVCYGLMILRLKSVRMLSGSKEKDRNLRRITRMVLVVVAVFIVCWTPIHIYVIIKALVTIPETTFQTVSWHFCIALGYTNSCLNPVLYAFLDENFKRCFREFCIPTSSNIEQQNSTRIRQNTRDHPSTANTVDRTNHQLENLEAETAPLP

[7] = target: Mu-type opioid receptor (Homo sapiens) (UniProt P35372); assay: Compound was tested for irreversible antagonist activity at mu receptor by determining by MVD response to morphine after 30 min incubation at 200 nM; assay type: functional
Cavia porcellus [8] = species: Cavia porcellus; assay: (§2) Compound was tested for persistent effect, percent inhibition of twitch that is not reversed by >=20 washings following 30 -min incubation at 200 nM; assay type: functional
[9] = target: Mu-type opioid receptor (Homo sapiens) (UniProt P35372); assay: Compound was tested for irreversible antagonist activity at mu receptor by determining by MVD response to DADLE after 30 min incubation at 30 nM; assay type: functional
[10] = target: Mu-type opioid receptor (Homo sapiens) (UniProt P35372); assay: Irreversible antagonist activity at mu receptor by determining by ileal response to morphine after 30 min incubation at 20 nM; assay type: functional
Mus musculus [11] = species: Mus musculus; assay: The agonist potency was assessed by measuring the inhibition of contraction at a single concentration (30 nM).; assay type: functional
[12] = target: Kappa-type opioid receptor (Homo sapiens) (UniProt P41145); assay: as §1; assay type: functional
[13] = The relative rate (to beta FNA) in the reaction of Michael acceptors with cysteine at pH 7.4 at 25 degree Celsius in the presence of 13 fold excess cysteine was reported for half-life.; assay type: ADME
In short: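 Reaction with a 13-fold excess of cysteine at pH 7.4, 25 °C under rapid stirring; aliquots quenched by acidification to pH 1 at timed intervals. Remaining compound quantified by reversed-phase HPLC (UV 254 nm, internal standard), four intervals in duplicate. Half-life taken from the slope of log amount remaining vs time; rate expressed relative to β-FNA.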

[14] = target: Mu-type opioid receptor (Homo sapiens) (UniProt P35372); assay: Compound was tested for irreversible antagonist activity at mu receptor by determining by ileal response to morphine after 30 min incubation at 1000 nM; assay type: functional
[15] = target: Mu-type opioid receptor (Homo sapiens) (UniProt P35372); assay: Compound was tested for irreversible antagonist activity at mu receptor by determining by MVD response to DADLE after 30 min incubation at 100 nM; assay type: functional
[16] = target: Mu-type opioid receptor (Homo sapiens) (UniProt P35372); assay: Compound was tested for irreversible antagonist activity at mu receptor by determining by MVD response to morphine after 30 min incubation at 100 nM; assay type: functional
Mus musculus [17] = species: Mus musculus; assay: Compound was tested for persistent effect, percent inhibition contraction that is not reversed significantly by >=20 washings following a 30 min incubation at 3 nM.; assay type: functional
[18] = target: Mu-type opioid receptor (Homo sapiens) (UniProt P35372); assay: Compound was tested for irreversible antagonist activity at mu receptor by determining by MVD response to DADLE after 30 min incubation at 3 nM; assay type: functional
[19] = target: Kappa-type opioid receptor (Homo sapiens) (UniProt P41145); assay: Compound was tested for irreversible antagonist activity at kappa receptor by determining by ileal response to ethylketazocine after 30 min incubation at 10 nM; assay type: functional
Mus musculus [20] = species: Mus musculus; assay: (§3) The agonist potency was assessed by measuring the inhibition of contraction at a single concentration (200 nM).; assay type: functional
[21] = target: Mu-type opioid receptor (Homo sapiens) (UniProt P35372); assay: Compound was tested for irreversible antagonist activity at mu receptor by determining by ileal response to morphine after 30 min incubation at 10 nM; assay type: functional
[22] = target: Kappa-type opioid receptor (Homo sapiens) (UniProt P41145); assay: Compound was tested for irreversible antagonist activity at kappa receptor by determining by ileal response to ethylketazocine after 30 min incubation at 200 nM; assay type: functional
Cavia porcellus [23] = species: Cavia porcellus; assay: as §2; assay type: functional; remark: listed apart in the source
[24] = target: Mu-type opioid receptor (Homo sapiens) (UniProt P35372); assay: Compound was tested for irreversible antagonist activity at mu receptor by determining by ileal response to morphine after 30 min incubation at 20 nM; assay type: functional
[25] = target: Kappa-type opioid receptor (Homo sapiens) (UniProt P41145); assay: Compound was tested for irreversible antagonist activity at kappa receptor by determining by ileal response to ethylketazocine after 30 min incubation at 20 nM; assay type: functional
[26] = target: Mu-type opioid receptor (Homo sapiens) (UniProt P35372); assay: Compound was tested for irreversible antagonist activity at mu receptor by determining by MVD response to ethylketazocine after 30 min incubation at 200 nM; assay type: functional
Mus musculus [27] = species: Mus musculus; assay: as §3; assay type: functional; remark: listed apart in the source
Cavia porcellus [28] = species: Cavia porcellus; assay: Compound was tested for persistent effect, percent inhibition of twitch that is not reversed by >=20 washings following 30 -min incubation at 20 nM; assay type: functional
[29] = target: Mu-type opioid receptor (Homo sapiens) (UniProt P35372); assay: Compound was tested for irreversible antagonist activity at mu receptor by determining by MVD response to Morphine after 30 min incubation at 200 nM; assay type: functional
Cavia porcellus [30] = species: Cavia porcellus; assay: Compound was tested for persistent effect, percent inhibition of twitch that is not reversed by >=20 washings following 30 -min incubation at 200 nM; none; assay type: functional
Cavia porcellus [31] = species: Cavia porcellus; assay: Compound was tested for persistent effect, percent inhibition of twitch that is not reversed by >=20 washings following 30 -min incubation at 20 nM; none; assay type: functional
Mus musculus [32] = species: Mus musculus; assay: Compound was tested for persistent effect, percent inhibition contraction that is not reversed significantly by >=20 washings following a 30 min incubation at 200 nM.; assay type: functional
[33] = target: Mu-type opioid receptor (Homo sapiens) (UniProt P35372); assay: Compound was tested for irreversible antagonist activity at mu receptor by determining by MVD response to DADLE after 30 min incubation at 20 nM; assay type: functional
Mus musculus [34] = species: Mus musculus; assay: The agonist potency was assessed by measuring the inhibition of contraction at a single concentration (200 nM); assay type: functional
Mus musculus [35] = species: Mus musculus; assay: Compound was tested for persistent effect, percent inhibition contraction that is not reversed significantly by >=20 washings following a 30 min incubation at 20 nM.; assay type: functional
[36] = target: Mu-type opioid receptor (Homo sapiens) (UniProt P35372); assay: Compound was tested for irreversible antagonist activity at mu receptor by determining by MVD response to DADLE after 30 min incubation at 10 nM; assay type: functional
[37] = target: Mu-type opioid receptor (Homo sapiens) (UniProt P35372); assay: Compound was tested for irreversible antagonist activity at mu receptor by determining by MVD response to DADLE after 30 min incubation at […]; assay type: functional
[38] = target: Mu-type opioid receptor (Homo sapiens) (UniProt P35372); assay: Compound was tested for irreversible antagonist activity at mu receptor by determining by MVD response to morphine after 30 min incubation at 20 nM; assay type: functional

Compound | Ratio [3] | Ratio [4] | Potency (Cavia porcellus [5]) | Ratio [6] | Ratio [7] | Ratio [10] | Relative rate [13] | Ratio [22] | Agonist potency (Mus musculus [27]) | further results
CCOc1ccc2c(c1)C1(C)CCN(CC3CC3)C(C2=O)C1C (stereo not given) [ETHYLKETAZOCINE] |  |  |  |  |  |  |  |  |  | IC50 (Cavia porcellus [1]; Cavia porcellus, Muscle tissue): 9.73 nM
C=CCN1CCC23c4c5ccc(O)c4OC2[C@H](NC(=O)/C=C/C(=O)OC)CCC3(O)C1C5 (stereo not given in full) | 1.1 | 1 | 5.8 | 6.4 | 4 | 2.2 |  |  |  | Ratio [2]: 1.9; Inhibition (Cavia porcellus [8]): 40%; Ratio [9]: 1.7; Agonist potency (Mus musculus [11]): 34
COC(=O)/C=C/C(=O)N[C@@H]1CC[C@@]2(O)[C@H]3Cc4ccc(O)c5c4[C@@]2(CCN3CC2CC2)[C@H]1O5 | 1.1 | 1 | 5 |  | 10.6 | 6 | 1 |  |  | Ratio [12]: 1.3; Ratio [14]: 18.8; Ratio [15]: 1.8; Ratio [16]: 3.9
6beta-[(Chloromercuri)acetamido]-17-(cyclopropyl-methyl)-4,5alpha-epoxy-3,14-duhydroxymorphinan Methanesulphonate [listing 1 of 2 here] | 2.6 and 0.9 | 1 |  | 4.2 | 0.57 |  |  | 1.3 |  | Potency (Cavia porcellus [5]; Muscle tissue): 50; inhibition (Mus musculus [17]): 20%; Ratio [18]: 1.1; Ratio [19]: 0.74; Potency (Mus musculus [20]): 54 nM; Ratio [21]: 0.75; inhibition (Cavia porcellus [23]): 26%; Ratio [24]: 1.2
COC(=O)CCC(=O)N[C@@H]1CCC2(O)C3Cc4ccc(O)c5c4C2(CCN3CC2CC2)C1O5 (stereo not given in full) |  |  | 5.3 |  |  |  |  |  |  | Ratio [25]: 1; Inhibition (Cavia porcellus [8]): 10%; Ratio [24]: 0.92
O=C(CN1C(=O)C=CC1=O)N[C@@H]1CCC2(O)C3Cc4ccc(O)c5c4C2(CCN3CC2CC2)C1O5 (stereo not given in full) | 1.8 | 0.71 | 0.6 | 3.3 |  | 1.5 | 450 | 0.92 | 240 nM | Ratio [26]: 0.71; Inhibition (Cavia porcellus [28]): 21%; Inhibition (Cavia porcellus [8]): 59%; Ratio [29]: 30
O=C(CSSc1ccccc1[N+](=O)[O-])N[C@@H]1CCC2(O)C3Cc4ccc(O)c5c4C2(CCN3CC2CC2)C1O5 (stereo not given in full) | 0.98 | 0.5 | 1.1 | 2.5 | 1.8 | 1.3 |  | 1.3 | 70 | inhibition (Cavia porcellus [30]): inactive
CC(=O)/C=C/C(=O)N[C@@H]1CCC2(O)C3Cc4ccc(O)c5c4C2(CCN3CC2CC2)C1O5 (stereo not given in full) | 5 | 0.9 | 4.5 |  | 30 | 12.5 | 225 |  | 31 | inhibition (Cavia porcellus [31]): inactive
O=C1C=CC(=O)N1[C@@H]1CCC2(O)C3Cc4ccc(O)c5c4C2(CCN3CC2CC2)C1O5 (stereo not given in full) | 0.81 | 0.94 | 2 | 1.3 | 1.1 | 1.3 | 450 | 1.4 | 52 | Inhibition (Mus musculus [32]): 35%
O=C(N[C@@H]1CC[C@@]2(O)[C@H]3Cc4ccc(O)c5c4[C@@]2(CCN3CC2CC2)[C@H]1O5)c1ccccc1 | 1 | 0.91 | 201 |  | 1.9 | 1.4 |  |  |  | Ratio [33]: 2.3; Inhibition (Mus musculus [32]): 50%; Agonist potency (Mus musculus [34]): 29 nM; Inhibition (Cavia porcellus [28]): 39%
O=C(CBr)N[C@@H]1CCC2(O)C3Cc4ccc(O)c5c4C2(CCN3CC2CC2)C1O5 (stereo not given in full) | 1.5 | 0.73 | 58 | 1.7 | 1.4 | 3.3 |  | 0.78 | 31 | Inhibition (Mus musculus [32]): 20%
C=C(Cl)C(=O)N[C@@H]1CCC2(O)C3Cc4ccc(O)c5c4C2(CCN3CC2CC2)C1O5 (stereo not given in full) | 1.6 | 0.93 | 1.1 |  | 6 | 13.4 | 0.4 | 0.88 |  | inhibition (Cavia porcellus [30]): inactive; Agonist potency (Mus musculus [34]): 44
O=C(N[C@@H]1CCC2(O)C3Cc4ccc(O)c5c4C2(CCN3CC2CC2)C1O5)C(=O)c1ccccc1 (stereo not given in full) | 0.87 | 0.93 | 24 |  | 6.5 | 1.48 |  |  | 51 | Ratio [33]: 0.51; Inhibition (Mus musculus [35]): 44%; Inhibition (Cavia porcellus [28]): 22%; Ratio [36]: 0.56
COC(=O)C=CC(=O)N[C@@H]1CCC2(O)C3Cc4ccc(O)c5c4C2(CCN3CC2CC2)C1O5 (stereo not given in full) |  |  |  |  |  |  | 0.5 |  |  | 
6beta-[(Chloromercuri)acetamido]-17-(cyclopropyl-methyl)-4,5alpha-epoxy-3,14-duhydroxymorphinan Methanesulphonate [listing 2 of 2 here] |  |  |  |  |  |  |  |  |  | IC50 (Cavia porcellus [1]): 300 nM
C#CC(=O)N[C@@H]1CCC2(O)C3Cc4ccc(O)c5c4C2(CCN3CC2CC2)C1O5 (stereo not given in full) | 1.3 | 0.84 | 56 |  |  | 2.6 |  |  |  | Ratio [37]: 1.5; Ratio [33]: 1.06; Inhibition (Mus musculus [35]): 50%; Inhibition (Cavia porcellus [28]): 53%; Ratio [38]: 5
